Measured values taken from article PMC3572763 (Molecular pharmaceutics, 2013).
Like-named read-outs stand apart in the source and are kept apart here.

Columns and labels:
[1] = from literature, cited from earlier work
[2] = literature; cited from earlier work
PEPT1 [3] = biological target: T1, PEPT1 (Homo sapiens, UniProt P46059); assay: [3H]Gly-Sar uptake inhibition in Caco-2 cells; type: cell-based
T1 sequence (P46059 1-708): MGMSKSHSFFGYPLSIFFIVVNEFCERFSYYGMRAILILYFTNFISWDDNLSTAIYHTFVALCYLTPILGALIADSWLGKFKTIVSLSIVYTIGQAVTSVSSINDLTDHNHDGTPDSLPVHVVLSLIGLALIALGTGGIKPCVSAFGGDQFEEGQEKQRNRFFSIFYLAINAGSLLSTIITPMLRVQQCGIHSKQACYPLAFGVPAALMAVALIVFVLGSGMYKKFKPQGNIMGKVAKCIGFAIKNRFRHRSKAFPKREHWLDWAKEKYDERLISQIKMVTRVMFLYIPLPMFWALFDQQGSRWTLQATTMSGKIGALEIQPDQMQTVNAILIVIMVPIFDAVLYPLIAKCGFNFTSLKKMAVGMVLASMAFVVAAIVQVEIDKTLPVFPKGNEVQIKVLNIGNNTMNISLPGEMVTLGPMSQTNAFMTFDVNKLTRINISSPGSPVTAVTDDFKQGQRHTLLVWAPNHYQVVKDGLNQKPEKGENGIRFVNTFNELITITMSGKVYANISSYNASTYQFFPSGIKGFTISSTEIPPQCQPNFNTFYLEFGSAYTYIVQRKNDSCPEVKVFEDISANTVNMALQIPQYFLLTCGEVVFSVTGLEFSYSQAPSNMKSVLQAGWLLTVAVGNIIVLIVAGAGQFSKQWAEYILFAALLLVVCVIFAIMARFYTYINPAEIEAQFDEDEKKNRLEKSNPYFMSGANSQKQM
Method in brief: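 Caco-2 cells seeded at 5.0 × 10^4/well and grown 10 days. Washed and preincubated 15 min in pH 6.0 MES uptake buffer, then exposed 30 min at 37°C to 10 μM Gly-Sar (~1% [3H]) plus test compound 0.05–5 mM. Cells washed with ice-cold PBS, lysed in MeOH/water 1:1, counted by scintillation; IC50 by nonlinear fit; mean ± SEM, n = 3.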

[4] = system: H1N1 NWS/33 strain of influenza; conditions: cited from earlier work
[5] = system: human lysosomal neuraminidase; conditions: cited from earlier work
Type B strains = conditions: tissue culture; cited from earlier work
[6] = cited from earlier work
PEPT1 [7] = biological target: T1, PEPT1; assay: Direct uptake in PEPT1 over-expressing HeLa cells; type: cell-based; conditions: 1 mM
Caco-2 monolayers = assay: Caco-2 cell monolayers permeability; type: in vitro ADME, human; conditions: A to B
rat jejunum = assay: Single-pass intestinal; type: in vivo; conditions: rat jejunal perfusion
[8] = Chemical stability in pH buffers; type: physicochemical; conditions: for T1/2 −pH 6.0: pH 6.0 buffer; for T1/2 −pH 6.0 / T1/2 pH 7.4: value given in h; for T1/2 pH 7.4: pH 7.4 buffer
[9] = mice; for AUC24hr / Cmax / Tmax hrs: GOCarb measured in plasma; for oral bioavailability: 10 mg/kg oral gavage relative to 1 mg/kg IV
Type A strains = conditions: tissue culture; cited from earlier work

SMILES: CC(C)[C@H](N)C(=O)OCCOCn1cnc2c(=O)[nH]c(N)nc21 [Valacyclovir]
- T1/2 −pH 6.0 ([1]; pH 6.0): ND^b 69.7 h^c
- T1/2 pH 7.4 ([1]; pH 7.4): ND^b >8 h^c
- bioavailability in humans [2]: up to 80%

SMILES: CCC(CC)O[C@@H]1C=C(C(=O)O)C[C@H](NC(=N)N)[C@H]1NC(C)=O [GOCarb, 4-Guanidine oseltamivir carboxylate]
- competition with [3H]Gly-Sar (PEPT1 [3]): little competition
- IC50 ([4]; H1N1 NWS/33 strain of influenza): 0.9 nM
- approximate EC50 ([4]; versus the A/NWS/33 virus, dashed line in Figure 8): ~5 ng/mL
- fold more potent in inhibiting human lysosomal neuraminidase as compared to OC [5]: ~ 10 fold
- fold more potent than OC (Type B strains): ~13 fold
- intestinal permeability ([6]; in rats): < 5%
- oral bioavailability ([6]; species not stated in abstract): 4%
- uptake into transfected or non-transfected cells (PEPT1 [7]): virtually no uptake
- permeability across Caco-2 monolayers (Caco-2 monolayers): negligible permeability
- jejunal permeability (rat jejunum): very low permeability
- jejunal permeability (rat jejunum; listed as parent drug): essentially zero permeability
- hydrolysis in buffers ([8]; all pHs, up to 20 hours): limited hydrolysis
- T1/2 −pH 6.0 [8]: >20h
- T1/2 pH 7.4 [8]: >20h
- AUC24hr ([9]; 1 mg/kg IV): 487 ± 206 ng·h/mL
- AUC24hr ([9]; 10 mg/kg po-fasted): 278 ± 52 ng·h/mL
- Cmax ([9]; 10 mg/kg po-fasted): 50.9 ± 35.8 ng/mL
- Tmax hrs ([9]; 10 mg/kg po-fasted): 1.3 ± 0.6 h
- AUC24hr ([9]; 10 mg/kg po-fed): 291 ± 87 ng·h/mL
- Cmax ([9]; 10 mg/kg po-fed): 65.4 ± 26.8 ng/mL
- Tmax hrs ([9]; 10 mg/kg po-fed): 3.0 ± 1.2 h
- oral bioavailability ([9]; fasted): approximately 5%
- oral bioavailability ([9]; fed): approximately 5%
- fold more potent than OC (Type A strains): approximately 100 fold

SMILES: CCOC(=O)C1=C[C@@H](OC(CC)CC)[C@H](NC(C)=O)[C@@H](NC(=N)N)C1 [GOC ethyl ester]
- T1/2 −pH 6.0 [8]: >20h
- T1/2 pH 7.4 [8]: >20h
